# Beta cell apopt: inhibitors of cytokine-induced beta cell apoptosis, primary screen, luminescence; INS-1E cytokine-induced death, ATP luminescence, 48 h; percent of positive-control rescue, neutral wells zero; protection from apoptosis, % (concentration not given with the values); 300,000 compounds, 0.8% hits;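 active means Every replicate reaches about 75%, or at least half do and their mean reaches it too, limit read from the data; inconclusive means At least half of replicates reach the limit but their mean does not; inactive means Under half of replicates reach the limit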;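 further: higher means more ATP so stronger rescue from cytokine killing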
# Mdm2 MdmX PPI: inhibitors of human Mdm2-MdmX association, primary screen, cell-based, luminescence, split luciferase, SaOS-2, uHTS; SaOS-2 split-luciferase Mdm2/MdmX complementation; inhibition, % at 8 µM; 330,000 compounds, 3% hits; AID 485346, 2010;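 active means inhibition of at least 50% at 8 µM in the primary screen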
# Target sequence (O15151 whole entry, looked up): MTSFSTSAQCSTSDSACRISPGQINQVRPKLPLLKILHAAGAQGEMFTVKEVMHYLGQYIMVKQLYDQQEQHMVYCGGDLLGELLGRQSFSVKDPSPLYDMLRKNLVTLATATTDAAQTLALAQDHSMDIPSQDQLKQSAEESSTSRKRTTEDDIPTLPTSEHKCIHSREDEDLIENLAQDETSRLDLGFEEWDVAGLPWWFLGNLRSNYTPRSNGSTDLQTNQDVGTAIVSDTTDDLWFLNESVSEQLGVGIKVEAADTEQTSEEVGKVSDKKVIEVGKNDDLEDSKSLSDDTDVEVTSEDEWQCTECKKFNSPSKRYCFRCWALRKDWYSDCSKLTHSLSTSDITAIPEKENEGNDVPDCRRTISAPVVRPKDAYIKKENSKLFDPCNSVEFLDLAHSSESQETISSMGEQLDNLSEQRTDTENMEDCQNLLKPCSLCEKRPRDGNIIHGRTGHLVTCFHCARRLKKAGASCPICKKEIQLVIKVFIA
# Target sequence (Q00987 whole entry, looked up): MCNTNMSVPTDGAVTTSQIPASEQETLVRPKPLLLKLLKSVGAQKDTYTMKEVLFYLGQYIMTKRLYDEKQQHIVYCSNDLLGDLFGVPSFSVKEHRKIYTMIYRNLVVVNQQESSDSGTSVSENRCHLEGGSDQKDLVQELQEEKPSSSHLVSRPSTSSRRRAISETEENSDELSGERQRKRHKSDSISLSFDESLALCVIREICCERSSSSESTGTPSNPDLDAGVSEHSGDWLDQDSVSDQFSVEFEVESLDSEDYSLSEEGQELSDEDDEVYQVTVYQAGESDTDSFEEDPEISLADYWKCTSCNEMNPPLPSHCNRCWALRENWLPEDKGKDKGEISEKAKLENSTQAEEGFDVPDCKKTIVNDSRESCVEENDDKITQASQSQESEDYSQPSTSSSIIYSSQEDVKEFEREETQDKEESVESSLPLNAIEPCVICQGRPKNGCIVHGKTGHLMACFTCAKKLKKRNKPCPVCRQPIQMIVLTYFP
# SKKanGAS inh: S. pyogenes SKKanGAS growth inhibitors in kanamycin, primary screen, streptokinase expression inhibitor project, SKKanGAS strain, BacTiter-Glo luminescence. 300,000 compounds, 1.3% hits. 6 h. inhibition, % at 7.5 µM. AID 1662, 2009;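 active means mean replicate score, as percent of positive control median, at least 50; inconclusive means mean below 50 but one replicate at or above 50; inactive means mean and every replicate below 50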;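 further: strain carries kanamycin resistance gene driven by streptokinase promoter and grows in 40 µg/ml kanamycin; loss of luminescence reflects streptokinase promoter inhibition or plain growth inhibition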
# CSC inhib: cancer stem cell viability inhibitors, primary screen, luminescence. cancer stem cell-like cells viability. inhibition, % at 7.5 µM. 300,000 compounds, 1.1% hits. AID 2717, 2010; in the data active means inhibition above about 75%; inconclusive means no clear call, values can overlap the other calls; tested in HMLE shEcad cells
# CHOP UPR activ: activators of apoptotic CHOP UPR arm, primary screen, cell-based, CHO-CHOP luciferase reporter, luminescence, uHTS; 330,000 compounds, 0.34% hits; activation, % at 10 µM; UPR activation; percent of tunicamycin response over DMSO baseline; AID 449763, 2010;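 active means at 10 µM dose, activation of 40% or more, normalized to positive control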
#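 Test system: CHO CHOP reporter cells. Input: 500 CHO-CHOP cells per well. Medium: F12 with 10% FBS. Technique: luciferase luminescence. Measure: percent activation relative to tunicamycin control. Dosing: 10 µM compound, 0.5% DMSO. Timing: 16-18 h cell attachment, then 6 h compound exposure, 37 °C.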
# XBP1 UPR activ: activators of adaptive XBP1 UPR arm, primary screen, cell-based, CHO-XBP1 luciferase reporter, luminescence, uHTS. IRE1-XBP1 UPR activation; percent of tunicamycin response, DMSO as zero. activation, % at 20 µM. 330,000 compounds, 0.33% hits. AID 463104, 2010;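 active means versus positive control, 20 µM dose yields 30% or more activation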
#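 Material: CHO cell line with stable XBP1 luciferase reporter; schedule: 16-18 h cell attachment at 37 °C, then 6 h compound exposure; signal: glow luminescence from Steady-Glo reagent; medium: serum-containing F12 medium, 10% FBS; benchmarks: tunicamycin 10 µg/mL and vehicle-only wells; read-out: percent activation relative to tunicamycin reference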
# UPR CHOP confirm: activators of apoptotic CHOP UPR arm, confirmation, cell-based, CHO-CHOP luciferase reporter, single concentration. shares compounds with CHOP UPR activ. CHO-CHOP cells, CHOP-luciferase reporter luminescence; percent of tunicamycin response, DMSO as zero. activation, % at 10 µM. 1,000 compounds, 64% hits. AID 463112, 2010; in the data active means activation above about 33%
# Hits are given with their value; 0 = inactive; ? = inconclusive; - = no result shown. Hits are enriched below; roughly 4.8% of the tested compounds scored in any of these assays.
SMILES,Beta cell apopt,Mdm2 MdmX PPI,SKKanGAS inh,CSC inhib,CHOP UPR activ,XBP1 UPR activ,UPR CHOP confirm
O=C(CSc1nc(=O)n(CCCN2CCOCC2)c2c1CCC2)Nc1ccc([N+](=O)[O-])cc1,0,0,0,0,0,0,-
O=C(COc1ccc(Cl)cc1)OCC(=O)c1ccc[nH]1,0,0,-,0,0,0,-
Cc1cc(C)c(NC(=O)CSc2nc3ccc(NC(=O)CSc4nnnn4Cc4ccccc4)cc3s2)c(C)c1,0,0,0,0,0,0,-
COc1cccc(C(C(=O)NC2CCCC2)N(C(=O)c2ccco2)c2ccc(C(C)=O)cc2)c1OC (stereo not drawn),0,0,0,-,0,0,-
Cc1cc(C)n(-c2nc(NC(C)(C)C)nc(NC(C)(C)C)n2)n1,?,0,111,0,108,0,45
O=C1NN(c2ccccc2)C(=O)/C1=C/c1ccc(Sc2ccc(Cl)cc2)o1,0,0,0,0,61,0,43
Nc1ncc(Br)cc1S(=O)(=O)NCCc1ccccc1,0,0,0,0,0,0,-
Cc1noc2ncnc(Sc3ccc(Cl)cc3)c12,0,0,0,0,188,0,118
CN(c1ccc(O)cc1)c1nc(-c2cccs2)cs1,0,0,0,0,48,0,0
Brc1cccc(OCCN2CCCCC2)c1,0,0,0,0,0,0,-
COc1ccc(C2C3=C(CC(C)(C)CC3=O)Oc3ncn(Cc4ccco4)c(=N)c32)cc1 (stereo not drawn),0,0,0,0,44,0,0
O=C(CCc1ccc(O)c(O)c1)N/N=C/c1ccc2c(c1)OCO2,0,0,0,0,49,34,0
COc1cccc(C(=O)C(C#N)=C(SC)SC)c1,0,0,0,83,119,0,0
CCOC(=O)CSC1=C(C#N)C(c2ccc(Cl)cc2)CC(=O)N1 (stereo not drawn),0,0,0,0,0,0,-
CC(C)Cc1nc2oc3c(N4CCN(CCO)CC4)ncnc3c2c2c1CCCC2,0,0,0,0,44,0,0
COc1cc(OC)cc(C(=O)NCC2CCCN(C(=O)c3oc(C)cc3C)C2)c1 (stereo not drawn),0,0,0,0,0,0,-
Oc1ccc(/C=N/Nc2cc(N3CCCC3)nc(N3CCCC3)n2)cc1O,-,0,0,0,126,0,124
COc1cc(NC(=O)c2cc(S(=O)(=O)N3CCCCC3)c[nH]2)cc(OC)c1,0,0,0,0,0,0,-
CCCCOc1ccc(N2C(=O)CC(N(O)c3ccccc3)C2=O)cc1 (stereo not drawn),0,0,0,0,146,0,165
Cc1ccccc1/C=C/C1=NCCN1,0,0,-,0,0,0,-
CC(/C=N/NC(=O)c1nnn(-c2nonc2N)c1C(C)C)=C\c1ccco1,0,0,0,0,0,0,-
Cn1cc(/C=C2\SC(=O)NC2=S)c2ccccc21,0,0,0,-,51,0,67
COC(=O)c1cccc(C#CC(NP(=O)(c2ccccc2)c2ccccc2)c2ccccc2)c1 (stereo not drawn),0,0,0,0,0,0,-
c1ccc(-c2nnc(-c3ccncc3)nc2-c2ccccc2)cc1,0,0,0,-,0,0,-
COc1cc(/C=C2\C(=O)ON=C2c2ccc(Cl)cc2)ccc1O,0,0,0,87,180,0,143
SMILES,Beta cell apopt,Mdm2 MdmX PPI,SKKanGAS inh,CSC inhib,CHOP UPR activ,XBP1 UPR activ,UPR CHOP confirm
O=C(CCCN1C(=O)NC2(CCCC2)C1=O)Nc1ccc(Cl)c(S(=O)(=O)N2CCOCC2)c1,-,0,-,-,0,0,-
CC1=CN2C(=N)/C(=C/c3cn(CCCOc4ccccc4C)c4ccccc34)C(=O)N=C2S1,0,0,0,0,44,0,0
CC(=O)Oc1ccc(OC(C)=O)c(SCCCCCN2CCOCC2)c1,0,0,0,0,73,0,33
O=C(/C=C/Sc1ccc(C(F)(F)F)cn1)c1ccccc1,0,0,0,0,84,0,47
CCOC(=O)N1CCN(S(=O)(=O)c2ccc(C(=O)Nc3nnc(CC)o3)cc2)CC1,0,0,0,-,0,0,-
O=C(/C=C/c1cn(-c2ccccc2)nc1-c1cccnc1)N1CCCC1,-,-,0,-,-,-,-
COC(=O)Cn1c(C(O)c2ccccc2)nc2ccccc21 (stereo not drawn),0,0,0,0,0,0,-
Fc1ccc(NC(=S)Nc2ccc(Cl)cc2Cl)cc1,0,0,0,0,0,0,-
CC(C)CCNC(=O)c1ccc2c(SCC(=O)O)c3c(nc2c1)CCCC3,0,0,0,0,44,0,0
Cc1cc(C(=O)CCl)c(C)n1Cc1ccco1,0,0,0,0,99,0,236
O=C(COC(=O)C12CC3CC(CC(Br)(C3)C1)C2)Nc1cccc(S(=O)(=O)N2CCOCC2)c1,0,0,-,0,0,0,-
CCCCCOc1ccc(N2C(=O)CC(N(O)c3ccccc3)C2=O)cc1 (stereo not drawn),0,0,0,0,112,0,143
CCc1nnc(NC(=O)c2ccc(Br)c(S(=O)(=O)N3CCOCC3)c2)s1,0,0,0,0,0,0,-
O=C(Nc1cccc(N2C(=O)C=CC2=O)c1)c1cccs1,0,0,0,0,124,0,0
Cn1c(CC(=O)Nc2ccccc2F)nnc1SCC(=O)Nc1ccccc1Br,0,0,0,0,0,0,-
Cc1ccc(Sc2ccc(/C=C3/C(=O)NN(c4ccccc4)C3=O)o2)cc1,0,0,0,89,44,0,40
O=C(CC(=O)Nc1cc(Cl)ccc1Cl)Nc1cc(Cl)ccc1Cl,0,0,0,0,0,0,-
CCCCCC(=O)Nc1ccc(C(=O)COC(=O)CN2C(=O)NC3(CCCC3)C2=O)cc1,0,0,0,0,0,0,-
CCOCCn1c(C)c(C(=O)OCC)c2cc(O)c3ccccc3c21,0,0,-,0,0,0,-
O=C(Nc1cc([N+](=O)[O-])ccc1F)c1ccc2c(c1)OCCO2,0,0,0,0,99,0,0
COc1ccccc1Nc1nc(NCCO)c2ccccc2n1,-,0,0,-,0,0,-
CC(=O)N(C1=C(Cl)C(=O)c2ccccc2C1=O)C1CCCCC1,0,0,53,0,53,0,0
O=C(CN1C(=O)/C(=C/c2ccccc2F)Sc2ccccc21)NCCCN1CCOCC1,-,0,0,0,0,0,-

# Screens (PubChem)
